Assay results from ChEMBL document CHEMBL3392953, “Synthesis and biological evaluation of furanoallocolchicinoids” (J Med Chem, 2015).

Key:
ASPC1 [1] = assay: Cytotoxicity against human AsPC1 cells after 72 hrs by MTT assay; type: functional, cell-based; details: ASPC1, 72 h
Procedure, shortened: (§1)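 Cells seeded at 3x10^5 cells/mL 24 h before assay (HEK293, AsPC-1 in DMEM; Jurkat, W1308 in RPMI-1640; 10% FCS, 2-ME). Tenfold dilutions from […] to 1 nM added; untreated cells as controls. 72 h incubation, MTT 250 µg/ml added for last 6 h, formazan dissolved in DMSO, OD read. IC50 from titration curves; inhibition index = 1 − OD(treated)/OD(control).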

HEK293 [2] = assay: Cytotoxicity against HEK293 cells after 72 hrs by MTT assay; type: functional, cell-based; details: Homo sapiens, HEK293, 72 h; procedure, shortened: as §1
[3] = Cytotoxicity against mouse W1308 cells after 72 hrs by MTT assay; type: functional, cell-based; details: W1308, 72 h; procedure, shortened: as §1
Jurkat [4] = assay: Cytotoxicity against human Jurkat cells after 72 hrs by MTT assay; type: functional, cell-based; procedure, shortened: as §1
Jurkat [5] = assay: Growth inhibition of human Jurkat cells at 100 uM after 72 hrs by MTT assay; type: functional; details: read-out: GI
HEK293 [6] = assay: Growth inhibition of HEK293 cells at 100 uM after 72 hrs by MTT assay; type: functional; details: Homo sapiens, HEK293, 72 h; read-out: GI
ASPC1 [7] = assay: Growth inhibition of human AsPC1 cells at 100 uM after 72 hrs by MTT assay; type: functional; details: ASPC1, 72 h, read-out: GI
[8] = Growth inhibition of mouse W1308 cells at 100 uM after 72 hrs by MTT assay; type: functional; details: W1308, 72 h, read-out: GI
[9] = Inhibition of lamb brain tubulin polymerization assessed as reduction in microtubule assembly by spectrophotometry; set-up: species or system Ovis aries
Procedure, shortened: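 Tubulin purified from lamb brain by ammonium sulfate fractionation and ion-exchange chromatography. Assembly in 20 mM sodium phosphate, 1 mM EGTA, 10 mM MgCl2, 3.4 M glycerol, 1 mM GTP, pH 6.5, started by warming to 37 °C; turbidity followed at 350 nm over time. Inhibition plotted against ligand:tubulin molar ratio.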

[10] = Reduction in blood-brain barrier permeability in […]; type: ADME, tissue-based, C57BL/6, Endothelial cell; set-up: scale not given: the % may be the effect or the level left; details: mouse
Procedure, shortened: (§2)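 Intact mice, 6–8 wk, 3 per group; compound dissolved in DMSO at 20 mM, 4 µl diluted into 200 µl saline (1 mg/kg), mixed with 50 µl rhodamine B, single i.v. injection; controls DMSO plus rhodamine B. Killed 4 h later; organs cut, extracted in 0.3N acid in ethanol 2 h at 37 °C, centrifuged, supernatant fluorescence read with 540 nm filter.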

Mus musculus [11] = assay: Toxicity in C57BL/6 mouse assessed as interphase microtubule de-stabilizing activity by measuring influx of rhodamine in to spleen at 1 mg/kg, iv co-administered with rhodamine B by fluorimetry; type: organism-based; set-up: dose 1 mg/kg, route intravenous; details: in vivo; procedure, shortened: as §2
Mus musculus [12] = assay: Toxicity in C57BL/6 mouse assessed as interphase microtubule de-stabilizing activity by measuring leakage of rhodamine through the gut at 1 mg/kg, iv co-administered with rhodamine B by fluorimetry; type: organism-based; set-up: dose 1 mg/kg, route intravenous; details: in vivo; procedure, shortened: as §2
Mus musculus [13] = assay: Toxicity in C57BL/6 mouse assessed as interphase microtubule de-stabilizing activity by measuring influx of rhodamine in to heart at 1 mg/kg, iv co-administered with rhodamine B by fluorimetry; type: organism-based; set-up: dose 1 mg/kg, route intravenous; details: in vivo; procedure, shortened: as §2

COc1cc2c(c(OC)c1OC)-c1cc3cc(-c4ccccc4)oc3cc1[C@@H](NC(C)=O)CC2
IC50 (ASPC1 [1]): 20 µM
IC50 (HEK293 [2]): 4 µM
IC50 [3]: 8 µM
IC50 (Jurkat [4]): 4 µM

COc1cc2c(c(OC)c1OC)-c1cc3cc(COC(C)=O)oc3cc1[C@@H](NC(C)=O)CC2
IC50 (ASPC1 [1]): 2 µM
inhibition of growth at 100 µM (Jurkat [5]): 50%
IC50 (HEK293 [2]): 1 µM
inhibition of growth at 100 µM (HEK293 [6]): 50%
IC50 [3]: 1 µM
inhibition of growth at 100 µM (ASPC1 [7]): 50%
IC50 (Jurkat [4]): 1 µM
inhibition of growth at 100 µM [8]: 50%

COc1ccc(/C=C\c2cc(OC)c(OC)c(OC)c2)cc1O [COMBRETASTATIN A4]
ligand/tubulin molar ratio [9]: 0.09
Activity [10]: 40%
Activity (Mus musculus [11]): Toxic
Activity (Mus musculus [12]): Toxic
Activity (Mus musculus [13]): Toxic
